ChEMBL document CHEMBL3243994, “Synthesis of medroxyprogesterone bromoacetate for affinity labeling” (J Med Chem, 1977)
The source made the active and inactive calls. No cut-off for these calls is given here.

How the values were obtained:
Rattus norvegicus [1] = test: Progestational activity in 9-day old pregnant bilateral ovariectomized Sprague-Dawley albino rat assessed as viable fetus at 0.055 to 0.11 mg, sc for 3 days beginning 3 hrs prior to overiectomy measured on day 12 in presence of 17beta-estradiol; type: functional, organism-based
In short: (§1)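 Albino rats (Holtzman), 9 days pregnant and weighing 275–305 g, were used in groups of five. They received subcutaneous steroid in 0.2 mL sesame oil together with 17β-estradiol, 3 h before bilateral ovariectomy. Injections were repeated every 12 h for 3 days. On day 12 the animals were killed, opened by a ventral longitudinal incision, and the intact uteri removed to examine the fetuses.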

[2] = target: 3-alpha-(or 20-beta)-hydroxysteroid dehydrogenase (Streptomyces exfoliatus) (UniProt P19992); test: Inhibition of 20beta-hydroxy steroid dehydrogenase in Streptomyces hydrogenans assessed as half life of enzyme inactivation at 50 uM
3-alpha-(or 20-beta)-hydroxysteroid dehydrogenase (Streptomyces exfoliatus), sequence (P19992 whole entry): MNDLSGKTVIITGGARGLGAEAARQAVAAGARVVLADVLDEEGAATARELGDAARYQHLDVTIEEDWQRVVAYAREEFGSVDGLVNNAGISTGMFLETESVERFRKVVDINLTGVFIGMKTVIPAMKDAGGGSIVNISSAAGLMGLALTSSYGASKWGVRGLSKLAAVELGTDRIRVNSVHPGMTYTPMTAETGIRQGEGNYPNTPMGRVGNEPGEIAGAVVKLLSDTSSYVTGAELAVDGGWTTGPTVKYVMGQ
In short: (§2)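 20β-Hydroxy steroid dehydrogenase from Streptomyces hydrogenans (4.2×10^-7 M) in 0.05 M phosphate buffer, pH 7.0, with 15% glycerol, was incubated with the bromoacetate steroid at 5×10^-5 M at 25 °C. Remaining activity was followed over time as NADH-dependent cortisone reduction to assess time-dependent, irreversible inactivation. The inactivation half-life was taken from the rate of activity loss.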

Rattus norvegicus [3] = test: Termination of pregnancy in intact rat assessed as fetal resorption administered into uterine lumen on day 7 measured on day 14; type: functional, organism-based
Rattus norvegicus [4] = test: Progestational activity in 9-day old pregnant bilateral ovariectomized Sprague-Dawley albino rat assessed as viable fetus at 1 mg, sc for 3 days beginning 3 hrs prior to overiectomy measured on day 12 in presence of 17beta-estradiol; type: functional, organism-based
In short: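 Groups of five 9-day-pregnant albino rats (275–305 g) received sc injections in 0.2 mL sesame oil together with 17β-estradiol (0.1×10^-3 mg), starting 3 h before bilateral ovariectomy. Injections were repeated every 12 h for 3 days. On day 12 the animals were sacrificed and opened by longitudinal ventral incision, and the intact uteri were removed to examine the fetuses.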

[5] = target: 3-alpha-(or 20-beta)-hydroxysteroid dehydrogenase (Streptomyces exfoliatus) (UniProt P19992); test: Time-dependent inhibition of 20beta-hydroxy steroid dehydrogenase in Streptomyces hydrogenans assessed as inhibition of […] at 50 uM; in short: as §2
[6] = target: 3-alpha-(or 20-beta)-hydroxysteroid dehydrogenase (Streptomyces exfoliatus) (UniProt P19992); test: Irreversible inhibition of 20beta-hydroxy steroid dehydrogenase in Streptomyces hydrogenans assessed as inhibition of […] at 50 uM; in short: as §2
Rattus norvegicus [7] = test: Progestational activity in 9-day old pregnant bilateral ovariectomized Sprague-Dawley albino rat assessed as viable fetus at 0.074 to 0.15 mg, sc for 3 days beginning 3 hrs prior to overiectomy measured on day 12 in presence of 17beta-estradiol; type: functional, organism-based; in short: as §1
Rattus norvegicus [8] = test: Progestational activity in 9-day old pregnant bilateral ovariectomized Sprague-Dawley albino rat assessed as unresorbed fetus at 0.074 mg, sc for 2 days beginning 3 hrs prior to overiectomy measured on day 12 in presence of 17beta-estradiol; type: functional, organism-based
In short: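 Pregnant albino rats (Holtzman, day 9, 275–305 g) were used in a group of five. They received a subcutaneous steroid/17β-estradiol mixture in 0.2 mL sesame oil 3 h before bilateral ovariectomy and a second injection 12 h later, with nothing given afterwards. On day 12 the rats were sacrificed and autopsied, and the intact uteri removed to score the fetuses.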

Structure (SMILES) | T1/2 [2] [h] | Activity (Rattus norvegicus [3]) | also measured
CC(=O)O[C@]1(C(C)=O)CC[C@H]2[C@@H]3C[C@H](C)C4=CC(=O)CC[C@]4(C)[C@H]3CC[C@@]21C | – | – | Activity (Rattus norvegicus [1]): Active
CC(=O)[C@H]1[C@H](OC(=O)CBr)C[C@H]2[C@@H]3CCC4=CC(=O)CC[C@]4(C)[C@H]3CC[C@@]21C | 4 | Active | –
CC(=O)[C@H]1CC[C@H]2[C@@H]3CCC4=CC(=O)CC[C@]4(C)[C@H]3[C@H](OC(=O)CBr)C[C@]12C | – | Active | –
CC(=O)[C@H]1CC[C@H]2[C@@H]3CCC4=CC(=O)CC[C@]4(C)[C@H]3CC[C@]12C | – | – | Activity (Rattus norvegicus [4]): Active
CC(=O)[C@@]1(OC(=O)CBr)CC[C@H]2[C@@H]3C[C@H](C)C4=CC(=O)CC[C@]4(C)[C@H]3CC[C@@]21C | 15 | inactive | inhibition [5]: Active; inhibition [6]: Active; Activity (Rattus norvegicus [7]): Active; Activity (Rattus norvegicus [8]): Active
C[C@]12CC[C@H]3[C@@H](CCC4=CC(=O)CC[C@@H]43)[C@@H]1CC[C@@H]2OC(=O)CBr | – | Active | –
